Source: ChEMBL document CHEMBL1155452, “Oncocin (VDKPPYLPRPRPPRRIYNR-NH2): a novel antibacterial peptide optimized against gram-negative human pathogens” (J Med Chem, 2010)

What was measured:
[1] = test system: Escherichia coli; experiment: Antibacterial activity against Escherichia coli BL21 AI after 20 hrs by broth microdilution assay; type: functional
In short: (§1)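 Nutrient-broth overnight cultures diluted in 1% TSB; E. coli BL21AI 7.5 × 10^5 cells/well, M. luteus ATCC 10240 2 × 10^6 cells/well. Peptides serially 2-fold diluted in 1% TSB from 128 to typically 0.5 μg/mL. Incubation at 37 °C; A595 read after 20 ± 2 h. MIC is the lowest concentration with absorbance not above medium only. Triplicate.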

[2] = test system: Micrococcus luteus; experiment: Antibacterial activity against Micrococcus luteus ATCC 10240 after 20 hrs by broth microdilution assay; type: functional; settings: ATCC 10240, 20 h; in short: as §1
[3] = test system: SH-SY5Y; experiment: Cytotoxicity against human SH-SY5Y cells at 600 ug/ml after 24 hrs by MTT assay; type: cell-based
In short: (§2)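 HeLa (1.5 × 10^4/well, seeded overnight) or SH-SY5Y (2 × 10^4/well, differentiated 5 days with 10 μM trans-retinoic acid) in DMEM/Ham's F-12 with 5% or 15% FBS. Peptide added at 600 μg/mL for 24 h at 37 °C, 5% CO2. MTT 0.5 mg/mL for 4 h, then SDS/HCl for 16 h; A590 read against 650 nm. Normalized to PBS (100%); DMSO 12% as positive control.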

[4] = test system: HeLa; experiment: Cytotoxicity against human HeLa cells at 600 ug/ml after 24 hrs by MTT assay; type: cell-based; in short: as §2

Row | Compound | MIC [1] [µg/mL] | MIC [2] [µg/mL] | Activity [3] | Activity [4]
1 | H-VDKPPYLPRPRPPRRIYNNR-OH | 8 | 16 | – | –
2 | CC[C@H](C)[C@H](NC(=O)[C@H](Cc1ccc(O)cc1)NC(=O)[C@@H](NC(=O)[C@@H]1CCCN1C(=O)[C@H](CCCNC(=N)N)NC(=O)[C@H](CC(N)=O)NC(=O)[C@H](CC(N)=O)NC(=O)CN)C(C)C)C(=O)N1CCC[C@H]1C(=O)N[C@@H](CCC(N)=O)C(=O)N1CCC[C@H]1C(=O)N[C@@H](CCCNC(=N)N)C(=O)N1CCC[C@H]1C(=O)N1CCC[C@H]1C(=O)N[C@@H](Cc1cnc[nH]1)C(=O)N1CCC[C@H]1C(=O)N[C@@H](CCCNC(=N)N)C(=O)N[C@@H](CC(C)C)C(=O)O [APIDAECIN] | – | – | Non-toxic | Non-toxic
3 | H-VDKPPYLPRPRPPRRIYNRN-NH2 | 16 | 128 | – | –

The next lines start with results.

Row | MIC [1] [µg/mL] | MIC [2] [µg/mL] | Compound | Activity [3] | Activity [4]
4 | 8 | 8 | H-VDKPPYLPRPRPPRRIYNNR-NH2 | – | –
5 | 128 | 64 | H-VDKPPYLPRPTPPRRIYNNR-OH | – | –
6 | 64 | 32 | H-VDKPPYLPRPHPPRRIYNNR-OH | – | –
7 | 16 | 16 | H-VDKPPYLPRPKPPRRIYNNR-OH | – | –
